Results pooled from the literature.
Protocols differ between the studies behind these lines. pIC50: −log10 of the molar value.
BCHE: Cholinesterase (BCHE, Equus caballus, UniProt P81908)
PTGS1: Prostaglandin G/H synthase 1 (PTGS1, Ovis aries, UniProt P05979)
SIRT3: NAD-dependent protein deacetylase sirtuin-3, mitochondrial (SIRT3, Homo sapiens, UniProt Q9NTG7)
PTPN11: Tyrosine-protein phosphatase non-receptor type 11 (PTPN11, Homo sapiens, UniProt Q06124)
MAP3K9: Mitogen-activated protein kinase kinase kinase 9 (MAP3K9, Homo sapiens, UniProt P80192)
DRD1: D(1A) dopamine receptor (DRD1, Homo sapiens, UniProt P21728)
CYP2B6: Cytochrome P450 2B6 (CYP2B6, Homo sapiens, UniProt P20813)

| SMILES | target | assay | test system | setting | pIC50 |
| --- | --- | --- | --- | --- | --- |
| OCCN1CCN(c2nccc(NCc3ccccc3)n2)CC1 | BCHE | enzyme activity, inhibitor | – | – | < 4.00 |
| Cc1ccn2c(Nc3ccccc3)c(-c3ccc(S(C)(=O)=O)cc3)nc2c1 | PTGS1 | enzyme activity, inhibitor, fluorescence | – | – | 4.26 |
| COC(=O)[C@H](Cc1ccc(OP(=O)(O)O)c(OP(=O)(O)O)c1)NC(=O)OCC1c2ccccc2-c2ccccc21 | Signal transducer and activator of transcription 5A, SH2 (Homo sapiens, UniProt P42229) | ligand displacement, FP | – | – | 4.80 |
| CS(=O)(=O)c1ccc(-c2nc3ccccn3c2Nc2ccccc2)cc1 | PTGS1 | enzyme activity, inhibitor, fluorescence | – | – | 4.74 |
| O=C(NO)c1ccc(CN(c2cnccn2)c2cnccn2)cc1 | SIRT3 | enzyme activity, inhibitor, fluorescence | – | – | < 5.00 |
| N#CC1(c2ccc(NC(=O)c3cccnc3NCc3ccncc3)cc2)CCCC1 | Mitogen-activated protein kinase kinase kinase 20 (MAP3K20, Homo sapiens, UniProt Q9NYL2) | enzyme activity, inhibitor, mass spectrometry | – | – | 6.68 |
| CC1=C[C@@]2(C[C@H](C)[C@H]3CC=C(CO)C(=O)[C@@H]3O2)OC1=O | PTPN11 | enzyme activity, inhibitor | – | – | 4.32 |
| Cc1cc(Nc2cc(CN3CCOCC3)c3nc(C)c(Cc4ccc(Cl)cc4F)n3n2)n[nH]1 | MAP3K9 | enzyme activity, inhibitor, TR-FRET | – | – | 6.52 |
| N[C@@H](CC(=O)O)C(=O)N[C@@H](Cc1ccccc1)C(=O)O | PTPN11 | enzyme activity, inhibitor, absorbance | – | pH 7.4 | 3.96 |
| O=C1Nc2ccccc2/C1=C1/Nc2ccccc2/C1=N\O | Ribosomal protein S6 kinase alpha-3, N-terminal kinase domain (RPS6KA3, Homo sapiens, UniProt P51812) | enzyme activity, inhibitor, FP | – | – | 6.00 |
| c1ccc(CNc2ccnc(N3CCNCC3)n2)cc1 | BCHE | enzyme activity, inhibitor | – | – | < 4.00 |
| CC[C@@H](C(=O)Nc1ccc(C(N)=O)c(F)c1)n1cc(OC)c(-c2cc(Cl)ccc2-n2cc(C(F)(F)F)nn2)cc1=O | Coagulation factor VII (F7, Homo sapiens, UniProt P08709) | enzyme activity, inhibitor | – | – | 5.72 |
| Cc1cnc(-c2ccc(-c3ccc(NC(=O)Nc4c(F)cc(F)cc4F)cc3F)c3c2C(=O)NC3)[nH]1 | BDNF/NT-3 growth factors receptor (NTRK2, Homo sapiens, UniProt Q16620) | enzyme activity, inhibitor | – | – | 8.19 |
| Cc1c(Br)cc(NC(=O)NS(=O)(=O)O)cc1Br | Tyrosine-protein phosphatase non-receptor type 9 (PTPN9, Homo sapiens, UniProt P43378) | enzyme activity, inhibitor, absorbance | – | – | < 5.00 |
| CC(NC(=O)c1ccccc1/N=C/c1c(O)ccc2ccccc12)c1ccccc1 (stereo not shown) | SIRT3 | enzyme activity, inhibitor, HPLC | – | – | 3.82 |
| C[C@@H]1Cc2ccccc2N1C(=O)NCCCCN(C)[C@@H]1Cc2cccc3[nH]c(=O)n(c23)C1 | DRD1 | ligand displacement, radioligand | – | – | < 5.00 |
| Oc1cc2c(cc1OCC(F)F)CCN1Cc3c(c(Br)cc(O)c3OCC(F)F)C[C@@H]21 | DRD1 | cAMP, antagonist, TR-FRET | – | – | 6.64 |

| SMILES | target | assay | test system | setting | pIC50 |
| --- | --- | --- | --- | --- | --- |
| CC(=O)N1C[C@@H](CCN2CCC(c3c[nH]c4cc(Cl)ccc34)CC2)c2ccccc21 | Sodium-dependent serotonin transporter (SLC6A4, Homo sapiens, UniProt P31645) | ligand displacement, radioligand | – | cell membranes | 6.62 |
| CC1=C[C@@]2(C[C@H](C)[C@H]3CC=C(C)C(=O)[C@@H]3O2)OC1=O | PTPN11 | enzyme activity, inhibitor | – | – | < 3.30 |
| CN1CCN(c2ccc(Nc3ncc4cc(C#N)c(=O)n(C5CCCC5)c4n3)cc2)CC1 | MAP3K9 | enzyme activity, inhibitor | – | – | 6.32 |
| COc1ccc(COc2c(OC)ccc3c2C[C@@H](C(=O)O)N(c2nc4ccc(C#N)cc4o2)C3)cn1 | Type-2 angiotensin II receptor (AGTR2, Homo sapiens, UniProt P50052) | cell-free assay, TR-FRET | – | – | 7.34 |
| CC(C)(C)n1nc(-c2ccc3nc(OC4CC4)ccc3c2)c(C(N)=O)c1N | Calcium/calmodulin-dependent protein kinase type 1D (CAMK1D, Homo sapiens, UniProt Q8IU85) | cell-free assay | – | – | < 5.00 |
| Cc1cc2c(F)c(Oc3ncnn4cc(OC[C@@H](C)O)c(C)c34)ccc2[nH]1 | CYP2B6 | enzyme activity, inhibitor, fluorescence | – | 15 min | 5.23 |
| CN(C)CC#Cc1ccc2[nH]c3c(c2c1)-c1nc(N)ncc1CCC3 | Dual specificity mitogen-activated protein kinase kinase 2 (MAP2K2, Homo sapiens, UniProt P36507) | enzyme activity, inhibitor, radiometric | – | – | < 5.00 |
| FC(F)(F)c1ccc(CN2CCN(c3nccc(NCc4ccccc4)n3)CC2)cc1 | BCHE | enzyme activity, inhibitor | – | – | < 4.00 |
| O=Cc1ccc2[nH]ncc2c1 | Ribosomal protein S6 kinase alpha-3 (RPS6KA3, Homo sapiens, UniProt P51812) | enzyme activity, inhibitor | – | – | ~3.46 |
| CCCCCCCCCCCCNC(=S)NCCCC[C@H](NS(C)(=O)=O)C(=O)N[C@H](C)C(=O)N[C@@H](CCCNC(=N)N)C(=O)N1CCOCC1 | SIRT3 | enzyme activity, inhibitor | – | – | 4.26 |
| CCCC[C@H](NC(=O)[C@H](C)c1c(C)[nH]c2ccc(O)cc12)c1ncc(-c2cc3ccccc3nc2OC)[nH]1 | Prostaglandin E2 receptor EP1 subtype (PTGER1, Homo sapiens, UniProt P34995) | enzyme activity | – | – | 5.57 |
| CSc1ccc(/C=C2/C(C)=C(CC(=O)O)c3cc(F)ccc32)cc1 | cGMP-inhibited 3',5'-cyclic phosphodiesterase 3B (PDE3B, Homo sapiens, UniProt Q13370) | enzyme activity, inhibitor | – | – | < 4.00 |
| CCc1cc(/C(C)=N/OCc2ccc(C3CCCCC3)c(C(F)(F)F)c2)ccc1CN1CC(C(=O)O)C1 | CYP2B6 | enzyme activity, inhibitor | human, liver microsomes | 20 min | < 6.22 |
| COCCN1CCN(c2nccc(NCc3ccccc3)n2)CC1 | BCHE | enzyme activity, inhibitor | – | – | < 4.00 |
| CCCCCCCCCCCCNC(=S)NCCCC[C@H](NC(C)=O)C(=O)N[C@@H](C)C(=O)N[C@@H](CCCNC(=N)N)C(N)=O | SIRT3 | enzyme activity, inhibitor | – | – | 5.66 |
| Cc1cccc2nc(-c3ccc(S(C)(=O)=O)cc3)c(Nc3ccccc3)n12 | PTGS1 | enzyme activity, inhibitor, fluorescence | – | – | 4.61 |
| O=C(O)/C=C/c1ccc(-c2ccc(F)cc2)c(Cl)c1 | PTPN11 | enzyme activity, inhibitor, fluorescence | – | – | 5.68 |
